Results taken from ChEMBL document CHEMBL1148953, “Activity-guided fractionation of the leaves of Ormosia sumatrana using a proteasome inhibition assay” (J Nat Prod, 2004).
Active and inactive are the calls of the source. The rule behind the calls is not given here.

Columns and labels:
HL-60 [1] = test: (§1) Inhibition of human HL60 cells-derived chymotrypsin-like proteasome activity; type: subcellular
How it was run: (§2)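 Proteasome-enriched fraction from HL-60 cells, prepared by 100 000g spin, then 5% and 12% PEG (w/v) fractionation and 2-fold dilution in 10 mM Tris-EDTA pH 7.5. Fraction at final 50 µg/mL in 155 mM Tris, 10 mM EDTA, pH 7.4. Preincubated with inhibitor 30 min at room temperature, then 10 µM Suc-LLVY-AMC for 1 h. Free AMC read at ex 360/em 460 nm. IC50 reported.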

KB = test: In vivo cytotoxicity against human KB cells by hollow fiber assay; type: functional
Col2 = test: In vivo cytotoxicity against human Col2 cells by hollow fiber assay; type: functional
[2] = In vivo cytotoxicity against human RPE1 cells expressing human telomerase reverse transcriptase by hollow fiber assay; type: functional, TERT-RPE1
HL-60 [3] = test: Inhibition of human HL60 cells-derived chymotrypsin-like proteasome activity at 28 uM; type: subcellular
[4] = as §1; type: subcellular; details: hl-60; how it was run: as §2

| Activity (HL-60 [1]) | inhibition (HL-60 [3]) | IC50 [4] | SMILES | ED50 (KB) | ED50 (Col2) | ED50 [2] |
| --- | --- | --- | --- | --- | --- | --- |
| inactive |  |  | CCCCCCCCCCCCCCCCCCCCCC[C@@H](OC(C)=O)C(=O)OC | >5 µg/mL | >5 µg/mL | >5 µg/mL |
|  | < 10% |  | O=C(/C=C/c1ccccc1)O[C@@H]1Cc2c(O)cc3c(c2O[C@@H]1c1ccc(O)c(O)c1)[C@H]1c2c(O)cc(O)cc2O[C@@](c2ccc(O)c(O)c2)(O3)[C@@H]1O |  |  |  |
| inactive |  |  | CCCCCCCC/C=C\CCCC[C@@H](OC(C)=O)[C@@H](OC(C)=O)[C@H](COC(C)=O)NC(C)=O | >5 µg/mL | >5 µg/mL | >5 µg/mL |
|  |  | 30 µM | CCCCCCCC/C=C\CCCC[C@@H](O)[C@@H](O)C(CO[C@@H]1O[C@H](CO)[C@@H](O)[C@H](O)[C@H]1O)NC(=O)[C@@H](O)CCCCCCCCCCCCCCCCCCCCCC (stereo not given in full) [SUMATRANOSIDE] |  |  |  |
